What was measured:
Conditions in all cases: stereoisomer not certain
UniProt A2ATE5 = target: T1, UniProt A2ATE5
T1 sequence (whole entry): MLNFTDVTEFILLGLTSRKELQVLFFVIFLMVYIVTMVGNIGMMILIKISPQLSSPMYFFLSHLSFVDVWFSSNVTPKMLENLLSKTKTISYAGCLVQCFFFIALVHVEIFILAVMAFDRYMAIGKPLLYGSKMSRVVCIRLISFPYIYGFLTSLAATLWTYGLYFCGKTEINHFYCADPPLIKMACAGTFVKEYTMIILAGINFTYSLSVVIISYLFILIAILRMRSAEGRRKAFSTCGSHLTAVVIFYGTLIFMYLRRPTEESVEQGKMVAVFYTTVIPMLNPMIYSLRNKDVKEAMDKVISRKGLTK
Outline: (§1)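 Values were gathered from published papers (main text and supplementary material), with extra details requested from the original authors when needed, and checked for typos and inconsistencies. Each receptor–molecule pair is called responsive (active) if the original authors judged the measured signal statistically different from baseline, and non-responsive (inactive) otherwise. Assay methods varied by source, often transient mammalian cell-line luciferase assays. Recorded details include cell line, G-protein, co-transfected protein and tags.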

UniProt A2AVB0 = target: T2, UniProt A2AVB0
T2 sequence (whole entry): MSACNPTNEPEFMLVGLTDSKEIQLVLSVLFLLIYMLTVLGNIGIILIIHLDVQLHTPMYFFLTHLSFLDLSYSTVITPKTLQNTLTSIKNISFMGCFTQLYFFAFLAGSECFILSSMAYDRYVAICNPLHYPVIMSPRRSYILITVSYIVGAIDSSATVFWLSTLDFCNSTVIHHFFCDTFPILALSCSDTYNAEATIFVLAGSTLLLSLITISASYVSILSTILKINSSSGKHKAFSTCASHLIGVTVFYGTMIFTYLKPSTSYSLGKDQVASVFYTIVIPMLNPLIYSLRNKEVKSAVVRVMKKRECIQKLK
Outline: as §1

UniProt E9PVX1 = target: T3, UniProt E9PVX1
T3 sequence (whole entry): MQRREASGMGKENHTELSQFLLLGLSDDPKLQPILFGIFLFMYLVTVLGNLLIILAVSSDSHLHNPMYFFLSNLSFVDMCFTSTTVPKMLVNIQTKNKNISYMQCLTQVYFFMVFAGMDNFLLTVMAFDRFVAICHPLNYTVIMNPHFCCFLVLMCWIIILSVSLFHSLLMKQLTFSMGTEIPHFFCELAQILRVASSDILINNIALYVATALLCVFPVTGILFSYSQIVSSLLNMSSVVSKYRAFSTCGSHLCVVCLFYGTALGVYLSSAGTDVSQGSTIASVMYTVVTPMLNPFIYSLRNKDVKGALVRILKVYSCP
Outline: as §1

UniProt E9PZ66 = target: T4, UniProt E9PZ66
T4 sequence (whole entry): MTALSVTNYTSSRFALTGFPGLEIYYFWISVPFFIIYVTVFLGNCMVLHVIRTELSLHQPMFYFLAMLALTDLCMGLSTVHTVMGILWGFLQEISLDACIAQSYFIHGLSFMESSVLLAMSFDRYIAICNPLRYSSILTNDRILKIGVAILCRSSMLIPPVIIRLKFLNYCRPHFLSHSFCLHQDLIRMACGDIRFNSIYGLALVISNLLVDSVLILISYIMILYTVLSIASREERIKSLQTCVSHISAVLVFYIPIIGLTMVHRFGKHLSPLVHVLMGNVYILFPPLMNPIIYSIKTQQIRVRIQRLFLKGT
Outline: as §1

UniProt E9Q4X7 = target: T5, UniProt E9Q4X7
T5 sequence (whole entry): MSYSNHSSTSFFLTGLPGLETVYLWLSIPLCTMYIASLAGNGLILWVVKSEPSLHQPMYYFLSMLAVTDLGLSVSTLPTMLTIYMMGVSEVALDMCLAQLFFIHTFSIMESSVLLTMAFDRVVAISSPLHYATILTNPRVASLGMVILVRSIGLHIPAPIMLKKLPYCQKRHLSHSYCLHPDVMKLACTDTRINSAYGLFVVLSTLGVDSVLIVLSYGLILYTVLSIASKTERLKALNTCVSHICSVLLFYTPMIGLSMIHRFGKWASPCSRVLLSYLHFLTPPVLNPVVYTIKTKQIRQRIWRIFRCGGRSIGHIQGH
Outline: as §1

UniProt E9Q546 = target: T6, UniProt E9Q546
T6 sequence (whole entry): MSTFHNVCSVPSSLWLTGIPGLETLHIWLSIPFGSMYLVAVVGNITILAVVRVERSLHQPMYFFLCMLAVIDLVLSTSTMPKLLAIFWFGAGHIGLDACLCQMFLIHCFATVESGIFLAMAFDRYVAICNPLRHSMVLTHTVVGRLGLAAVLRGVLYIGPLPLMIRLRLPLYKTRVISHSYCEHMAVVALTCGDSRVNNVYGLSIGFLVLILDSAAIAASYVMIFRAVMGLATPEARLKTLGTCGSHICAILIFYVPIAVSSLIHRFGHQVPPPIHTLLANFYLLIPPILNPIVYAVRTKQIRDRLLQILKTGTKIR
Outline: as §1

UniProt E9Q6Z7 = target: T7, UniProt E9Q6Z7
T7 sequence (whole entry): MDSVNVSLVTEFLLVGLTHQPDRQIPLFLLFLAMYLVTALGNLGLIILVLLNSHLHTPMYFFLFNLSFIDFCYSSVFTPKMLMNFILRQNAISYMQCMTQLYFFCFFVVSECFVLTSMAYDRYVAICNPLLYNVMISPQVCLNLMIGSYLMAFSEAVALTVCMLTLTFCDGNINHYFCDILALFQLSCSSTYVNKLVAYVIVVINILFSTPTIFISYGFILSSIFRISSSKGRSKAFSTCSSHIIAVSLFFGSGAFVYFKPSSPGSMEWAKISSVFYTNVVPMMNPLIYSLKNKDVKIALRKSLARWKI
Outline: as §1

UniProt A2AVA9 = target: UniProt A2AVA9
Outline: as §1

UniProt A2AVB5 = target: T8, UniProt A2AVB5
T8 sequence (whole entry): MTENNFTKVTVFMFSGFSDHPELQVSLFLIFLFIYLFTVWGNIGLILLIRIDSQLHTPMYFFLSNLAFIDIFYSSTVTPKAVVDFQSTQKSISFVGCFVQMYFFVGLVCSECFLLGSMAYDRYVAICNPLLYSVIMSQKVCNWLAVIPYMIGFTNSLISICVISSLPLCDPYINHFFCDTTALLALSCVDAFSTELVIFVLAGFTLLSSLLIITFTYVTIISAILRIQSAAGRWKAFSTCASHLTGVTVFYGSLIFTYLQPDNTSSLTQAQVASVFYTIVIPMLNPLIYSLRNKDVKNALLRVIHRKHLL
Outline: as §1

UniProt A2AVC3 = target: UniProt A2AVC3
Outline: as §1

UniProt B2RVX8 = target: T9, UniProt B2RVX8
T9 sequence (whole entry): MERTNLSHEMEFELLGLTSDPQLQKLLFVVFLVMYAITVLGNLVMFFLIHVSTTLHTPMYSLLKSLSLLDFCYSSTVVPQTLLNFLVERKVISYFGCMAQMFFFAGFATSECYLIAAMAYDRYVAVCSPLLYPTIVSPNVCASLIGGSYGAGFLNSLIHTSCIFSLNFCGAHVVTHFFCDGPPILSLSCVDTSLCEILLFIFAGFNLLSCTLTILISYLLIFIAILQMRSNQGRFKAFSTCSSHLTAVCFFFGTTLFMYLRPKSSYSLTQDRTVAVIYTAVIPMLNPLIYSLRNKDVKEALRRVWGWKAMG
Outline: as §1

UniProt E9PXH6 = target: UniProt E9PXH6
Outline: as §1

UniProt E9Q891 = target: UniProt E9Q891
Outline: as §1

UniProt K7N5T5 = target: UniProt K7N5T5
Outline: as §1

UniProt K7N609 = target: T10, UniProt K7N609
T10 sequence (whole entry): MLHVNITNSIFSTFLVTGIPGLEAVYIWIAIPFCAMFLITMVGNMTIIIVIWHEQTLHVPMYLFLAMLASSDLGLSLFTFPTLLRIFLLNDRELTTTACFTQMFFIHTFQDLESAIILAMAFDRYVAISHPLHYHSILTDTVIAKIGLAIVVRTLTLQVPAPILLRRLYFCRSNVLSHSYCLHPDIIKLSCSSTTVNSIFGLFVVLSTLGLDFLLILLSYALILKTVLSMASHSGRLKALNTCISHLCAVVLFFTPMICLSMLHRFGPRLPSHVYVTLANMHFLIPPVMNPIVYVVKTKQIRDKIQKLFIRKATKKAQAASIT
Outline: as §1

UniProt E9PX47 = target: T11, UniProt E9PX47
T11 sequence (whole entry): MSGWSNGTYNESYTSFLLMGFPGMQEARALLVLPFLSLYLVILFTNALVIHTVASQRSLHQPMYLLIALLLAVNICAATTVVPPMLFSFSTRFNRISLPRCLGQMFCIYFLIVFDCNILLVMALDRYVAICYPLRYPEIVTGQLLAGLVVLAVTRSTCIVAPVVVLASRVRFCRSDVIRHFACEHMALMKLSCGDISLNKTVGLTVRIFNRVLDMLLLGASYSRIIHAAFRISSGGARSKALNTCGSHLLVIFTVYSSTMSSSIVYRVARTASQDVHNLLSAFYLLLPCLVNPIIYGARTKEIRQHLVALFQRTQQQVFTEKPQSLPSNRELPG
Outline: as §1

UniProt E9PXN3 = target: T12, UniProt E9PXN3
T12 sequence (whole entry): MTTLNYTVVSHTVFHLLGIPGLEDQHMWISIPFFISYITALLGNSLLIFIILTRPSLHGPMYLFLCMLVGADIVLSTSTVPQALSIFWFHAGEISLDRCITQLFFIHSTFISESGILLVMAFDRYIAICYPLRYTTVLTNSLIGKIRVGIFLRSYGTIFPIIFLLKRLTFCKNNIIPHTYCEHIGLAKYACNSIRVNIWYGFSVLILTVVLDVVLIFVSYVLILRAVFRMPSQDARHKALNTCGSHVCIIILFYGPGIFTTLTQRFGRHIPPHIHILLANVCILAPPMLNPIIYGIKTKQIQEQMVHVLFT
Outline: as §1

Measured: odorant receptor agonist call

Sequence of UniProt K7N5T5 (K7N5T5 as listed by the source): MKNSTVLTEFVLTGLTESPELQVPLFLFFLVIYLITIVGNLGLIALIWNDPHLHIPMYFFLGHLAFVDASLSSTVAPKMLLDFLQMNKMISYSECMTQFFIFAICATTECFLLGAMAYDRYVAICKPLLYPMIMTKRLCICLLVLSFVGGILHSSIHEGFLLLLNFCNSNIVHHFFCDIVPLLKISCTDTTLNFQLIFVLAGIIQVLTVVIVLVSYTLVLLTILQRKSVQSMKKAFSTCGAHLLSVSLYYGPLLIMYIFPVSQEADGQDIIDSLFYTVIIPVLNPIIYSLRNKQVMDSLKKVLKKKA
Sequence of UniProt E9PXH6 (E9PXH6 as listed by the source): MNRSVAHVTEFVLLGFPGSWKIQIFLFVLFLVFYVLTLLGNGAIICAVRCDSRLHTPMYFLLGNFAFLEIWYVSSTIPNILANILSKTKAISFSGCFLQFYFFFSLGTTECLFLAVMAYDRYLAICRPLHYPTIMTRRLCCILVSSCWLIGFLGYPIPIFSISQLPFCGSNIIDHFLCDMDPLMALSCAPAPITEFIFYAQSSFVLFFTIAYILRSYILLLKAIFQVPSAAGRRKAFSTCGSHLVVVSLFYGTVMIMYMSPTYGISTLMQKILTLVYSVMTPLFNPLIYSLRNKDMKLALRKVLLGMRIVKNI
Sequence of UniProt A2AVC3 (A2AVC3 as listed by the source): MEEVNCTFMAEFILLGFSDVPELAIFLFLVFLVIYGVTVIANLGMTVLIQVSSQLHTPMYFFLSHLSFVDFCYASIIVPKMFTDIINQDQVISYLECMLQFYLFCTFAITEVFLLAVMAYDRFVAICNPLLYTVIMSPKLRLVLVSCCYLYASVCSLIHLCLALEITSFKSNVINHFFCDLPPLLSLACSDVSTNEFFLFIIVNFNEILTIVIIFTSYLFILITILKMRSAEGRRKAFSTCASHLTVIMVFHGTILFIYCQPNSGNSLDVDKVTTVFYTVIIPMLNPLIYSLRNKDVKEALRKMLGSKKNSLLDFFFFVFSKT
Sequence of UniProt E9Q891 (E9Q891 as listed by the source): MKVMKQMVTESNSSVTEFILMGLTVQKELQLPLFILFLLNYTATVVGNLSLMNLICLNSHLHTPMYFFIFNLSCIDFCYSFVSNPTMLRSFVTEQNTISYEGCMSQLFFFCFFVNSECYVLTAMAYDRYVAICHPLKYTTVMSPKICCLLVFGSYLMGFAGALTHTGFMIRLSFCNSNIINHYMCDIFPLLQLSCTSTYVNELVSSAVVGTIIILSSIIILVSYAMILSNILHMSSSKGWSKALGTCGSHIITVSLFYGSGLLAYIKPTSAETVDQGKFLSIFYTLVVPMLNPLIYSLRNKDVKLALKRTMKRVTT
Sequence of UniProt A2AVA9 (A2AVA9 as listed by the source): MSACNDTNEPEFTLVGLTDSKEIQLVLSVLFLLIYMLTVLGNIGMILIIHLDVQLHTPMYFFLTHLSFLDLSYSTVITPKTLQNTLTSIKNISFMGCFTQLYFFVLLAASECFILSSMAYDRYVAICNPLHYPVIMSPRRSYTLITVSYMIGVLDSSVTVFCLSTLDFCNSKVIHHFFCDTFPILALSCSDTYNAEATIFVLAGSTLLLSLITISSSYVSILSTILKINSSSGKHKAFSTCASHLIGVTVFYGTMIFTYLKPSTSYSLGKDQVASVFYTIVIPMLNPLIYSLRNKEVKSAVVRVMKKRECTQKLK

COC(OC)c1ccccc1
inactive: UniProt A2ATE5 | UniProt A2AVB0 | UniProt E9PVX1 | UniProt E9PZ66 | UniProt E9Q4X7 | UniProt E9Q546 | UniProt E9Q6Z7

CCCCCCC(C)O (stereo not given)
inactive: UniProt A2ATE5 | UniProt A2AVB0 | UniProt E9PVX1 | UniProt E9PZ66 | UniProt E9Q4X7 | UniProt E9Q546
active: UniProt E9Q6Z7

O=c1ccc2ccccc2o1
inactive: UniProt A2AVC3 | UniProt B2RVX8 | UniProt E9Q546 | UniProt K7N5T5 | UniProt K7N609
active: UniProt A2AVA9 | UniProt A2AVB5 | UniProt E9PXH6 | UniProt E9Q891

CC(=O)OCc1ccc2c(c1)OCO2
inactive: UniProt A2ATE5 | UniProt A2AVB0 | UniProt E9PVX1 | UniProt E9PZ66 | UniProt E9Q4X7 | UniProt E9Q546 | UniProt E9Q6Z7

CCCCCCCCC=CC=O
inactive: UniProt A2ATE5 | UniProt A2AVB0 | UniProt E9PVX1 | UniProt E9PZ66 | UniProt E9Q4X7 | UniProt E9Q546 | UniProt E9Q6Z7

CCCCOC(=O)CCC
inactive: UniProt E9PX47 | UniProt E9PXN3

CCCCCCCCCCCC(=O)O
active: UniProt E9PXN3

Source: the M2OR odorant receptor database
